# High-throughput results: PubChem BioAssay, Broad Institute
# S100A4 inh HTS = inhibitors of human S100A4 binding to myosin IIA peptide; inhibition, % at 10.7 µM; AID 652163; S100A4/TAMRA-MyoIIA peptide fluorescence polarization; 360,000 tested, 0.14% active;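 active = mean inhibition of at least 70% across replicates, with every replicate also reaching that level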
# Target sequence (P26447 whole entry, looked up): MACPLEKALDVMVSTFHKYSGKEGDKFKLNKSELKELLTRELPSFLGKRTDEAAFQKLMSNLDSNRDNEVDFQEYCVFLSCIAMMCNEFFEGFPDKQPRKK
#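 Compound dosing: one dose per compound; test system: human S100A4 monomer with TAMRA-labelled myosin IIA peptide; probe or stimulus: TAMRA-labelled myosin IIA heavy-chain peptide probe, 5 nM; medium: HEPES buffer with Ca2+, pH 7.2; schedule: 5 min incubation before reading; benchmarks: neutral control DMSO, positive control TFP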
# DENV2 CPE rescue = inhibitors of DENV2 cytopathic effect; DENV2-infected cells, cytopathic effect rescue, plate reader; CPE inhibition, % at 9.99 µM; 350,000 tested, 1.7% active; AID 651640; in the data active = CPE inhibition above about 20%, passing the limit was not always enough; tested in BHK-21 cells
# CAL PDZ FP-1 = CAL PDZ (human) peptide binding inhibition | Q9HD26 | purified CAL PDZ, TMR-peptide fluorescence polarization, 1 h | inhibition, % at 24.9 µM | 300,000 tested, 0.92% active | AID 602252;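 active = mean inhibition of at least 30% with at least half of replicates also reaching 30%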
# CAL PDZ FP-2 = inhibitors of human CAL PDZ peptide binding | Q9HD26 | purified CAL PDZ, TMR-peptide fluorescence polarization, 1 h | inhibition, % at 20 µM | 330,000 tested, 0.02% active | AID 504414;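 active = highest replicate inhibition of at least 40%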
#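 material = purified tagged CAL PDZ domain construct (CerCALP) | buffer or medium = sodium phosphate/NaCl buffer pH 7.4 with TCEP, IgG, Thesit | reagent = TMR-labelled reporter peptide T*-PRC34 bound in PDZ groove | incubation = 1 h room-temperature incubation prior to read | measured by = fluorescence polarization (mP) | evaluation = percent inhibition from loss of millipolarization | control set = unlabelled peptide and DMSO controls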
# SIRT5 block = blocks human SIRT5 desuccinylation of peptide | 330,000 tested, 1.1% active | inhibition, % at 15 µM | AID 652115 | Purified SirT5, succinyl-peptide AMC, trypsin-coupled fluorescence; in the data active = inhibition above about 15%
# Target sequence (Q9NXA8 whole entry, looked up): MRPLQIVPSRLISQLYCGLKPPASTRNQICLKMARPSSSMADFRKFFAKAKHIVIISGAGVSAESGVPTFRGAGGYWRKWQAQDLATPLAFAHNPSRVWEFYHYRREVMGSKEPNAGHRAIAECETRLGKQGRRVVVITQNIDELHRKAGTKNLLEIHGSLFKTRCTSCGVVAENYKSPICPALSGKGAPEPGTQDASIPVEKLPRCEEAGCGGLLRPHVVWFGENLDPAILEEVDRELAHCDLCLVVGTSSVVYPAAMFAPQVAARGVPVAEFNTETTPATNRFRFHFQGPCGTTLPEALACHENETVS
# ERAP1 inh = inhibitors of human ERAP1 aminopeptidase; Q9NZ08; recombinant ERAP1, Leu-AMC fluorescence, 60 min; inhibition, % at 10.7 µM; 340,000 tested, 0.15% active;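 active = mean replicate inhibition of at least 30%, or all replicates individually reaching that 30% level; inactive = mean below 30% and not every replicate reaching it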
# Hits are given with their value; . = inactive; ? = inconclusive; / = no result shown; ! = not confirmed by another sample. Most compounds without a hit are left out; they make up all but 2.9% or so of the library.
SMILES,S100A4 inh HTS,DENV2 CPE rescue,CAL PDZ FP-1,CAL PDZ FP-2,SIRT5 block,ERAP1 inh
CCOC(=O)C1(Cc2ccc(OC)cc2)CCN(C(=O)CCc2cnccn2)CC1,.,.,76,.,.,/
Cc1c(C(=O)C(=O)NCCCn2ccnc2)c2ccccc2n1C,.,.,36,.,.,.
COCCOC(=O)c1c(C)nc(SCC(=O)Nc2cccc3ccccc23)c(C#N)c1-c1ccco1,/,/,.,.,/,/
CN(C)C(=O)[C@@H]1[C@@H](CO)[C@@H]2Cn3c(ccc(-c4ccncc4)c3=O)[C@H]1N2CC1CC1,.,.,/,/,.,.
O=C(C[C@H]1C[C@H]2c3cc(NC(=O)Cc4ccncc4)ccc3O[C@H]2[C@@H](CO)O1)NCc1ccncc1,.,.,/,/,.,.
COc1ccc2c3c(n(C)c2c1)[C@H](CO)N(C(=O)Nc1ccc(F)cc1)CC31CN(C(=O)c2cccnc2)C1,.,25,/,/,.,.
O=C(O)c1ccccc1-c1ccccc1C(=O)Nc1ccc2c(c1)CCC2,.,.,/,.,.,/
C[n+]1ccccc1COc1ccc(C(C)(C)C)cc1,.,23,.,.,.,.
Cc1noc(C)c1S(=O)(=O)Nc1ccc2c(c1)C(=O)N([C@@H](C)CO)C[C@H](C)[C@H](CN(C)C(=O)CCCN(C)C)OCCCC[C@H](C)O2,/,73,/,/,/,/
CCCCN1C(=O)/C(=C/C=C2\Oc3ccccc3N2CC)SC1=S,.,.,.,.,.,.
C[C@@H]1CN([C@@H](C)CO)C(=O)Cc2cc(NC(=O)Cn3cnnn3)ccc2O[C@@H]1CN(C)Cc1ccc2c(c1)OCO2,.,.,/,/,.,.
O=C(O)CCNC(=O)c1ccc(NC(=O)C(c2ccccc2)c2ccccc2)cc1,.,.,.,.,57,.
COC(=O)c1ccc(C(=O)Nc2ccc3nc(-c4ccncc4)[nH]c3c2)cc1,.,.,59,.,.,.
O=C(C[C@@H]1CC[C@@H]2[C@H](COC[C@@H](O)CN2C(=O)c2ccc3c(c2)OCO3)O1)NCCN1CCCC1,72.7,.,/,/,.,.
Cc1noc(C)c1S(=O)(=O)Nc1ccc2c(c1)CC(=O)N([C@H](C)CO)C[C@@H](C)[C@H](CN(C)C(=O)Nc1cccc3ccccc13)O2,.,.,/,/,.,.
C[C@@H]1CN([C@H](C)CO)C(=O)Cc2cc(NC(=O)Cc3ccccc3)ccc2O[C@@H]1CN(C)Cc1ccc(C(=O)Nc2ccccc2N)cc1,.,.,/,/,.,.
COc1ccc(C(C)NC(=O)c2ccccc2Cl)cc1OC (centres undefined),.,64,.,.,.,.
O=S(=O)(Cc1ccccc1)N1CCCCN2[C@H](C1)[C@H](c1ccc(-c3ccc(F)cc3)cc1)[C@@H]2CO,.,?,/,/,.,.
Cc1noc(C)c1S(=O)(=O)N(C)C[C@@H]1OCCCC[C@@H](C)Oc2ccc(NS(=O)(=O)c3ccc(Cl)cc3)cc2C(=O)N([C@@H](C)CO)C[C@@H]1C,.,.,/,/,.,.
COc1ccc(CCNC(=O)Cc2ccsc2)cc1,.,.,37.0,.,.,.
N#C[C@H]1[C@@H](c2ccccc2)[C@@H](CO)N1C(=O)c1ccc2c(c1)OCO2,.,.,/,/,.,.
N#C[C@@H]1[C@@H](c2ccccc2-c2ccc(F)cc2)[C@H](CO)N1c1ncc(-c2ccccc2)s1,.,76,/,/,.,.
Cc1ccccc1OCC(=O)OCC(=O)NCCNC(=O)COC(=O)COc1ccccc1C,.,44,/,.,.,.
CCNC(=O)[C@@H]1[C@@H](CO)[C@@H]2Cn3c(ccc(-c4ccccc4)c3=O)[C@@H]2N1Cc1ccccc1,.,.,/,/,.,.
O=C(C[C@@H]1CC[C@@H]2[C@H](COC[C@@H](O)CN2S(=O)(=O)c2ccc(Cl)cc2)O1)NCCN1CCCC1,.,27,/,/,.,.
COc1ccc(NC(=O)Nc2ccc3c(c2)CC(=O)N([C@@H](C)CO)C[C@@H](C)[C@H](CN(C)S(C)(=O)=O)O3)cc1,.,30,/,/,/,.
CC1(C)C(Cl)C(=O)C(C(=O)c2ccccc2)C(=O)C1Cl (centres undefined),.,.,.,.,94,.
CCCCNC(=O)c1ccc2nc(-c3ccco3)c(-c3ccco3)nc2c1,.,?,/,.,/,/
O=C(NC1CCCC1)N[C@@H]1CC[C@H](CC(=O)N2CCOCC2)O[C@H]1CO,.,.,/,/,25,.
